Format in all cases: cell-based
The target in test [1] is D(2) dopamine receptor (Homo sapiens) (UniProt P14416). Description: Negative allosteric modulation of human D2LR expressed in Flp-In-CHO cells assessed as inhibition of dopamine-indued ERK1/2 phosphorylation preincubated for 30 mins followed by dopamine addition and measured after 5 mins by AlphaScreen assay relative to control. Summed up:
(§1)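 pERK1/2 signalling through the long D2 isoform (D2LR) expressed in FlpIn CHO cells. Test ligands were measured against increasing dopamine concentrations. Curves were fitted with an operational model of allosterism (functional affinity KB, cooperativity α, efficacy modulation β, net αβ) and with a Gaddum-Schild model (KB, Schild slope). The better fit was chosen by F-test. Mean ± SEM of three experiments run in duplicate.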
On the technique in general: In Alpha technology, singlet oxygen from a donor bead excites a nearby acceptor bead.

The target is the same in test [2]. Description: Negative allosteric modulation of human D2LR expressed in Flp-In-CHO cells assessed as inhibition of dopamine-indued ERK1/2 phosphorylation by measuring negative co-operativity factor preincubated for 30 mins followed by dopamine addition and measured after 5 mins by AlphaScreen assay. Put shortly:
as §1

Test [3] shares this target. The test is described as follows: Negative allosteric modulation of human D2LR expressed in Flp-In-CHO cells assessed as inhibition of dopamine-indued ERK1/2 phosphorylation preincubated for 30 mins followed by dopamine addition and measured after 5 mins by AlphaScreen assay. Summed up:
as §1

Test [4] shares this target. The test is described as follows: Negative allosteric modulation of human D2LR expressed in Flp-In-CHO cells assessed as inhibition of dopamine-indued ERK1/2 phosphorylation by measuring effect on dopamine efficacy preincubated for 30 mins followed by dopamine addition and measured after 5 mins by AlphaScreen assay. Summed up: as §1
The target is the same in test [5]. The test is described as follows: Negative allosteric modulation of human D2LR expressed in Flp-In-CHO cells assessed as inhibition of dopamine-indued ERK1/2 phosphorylation by measuring co-operativity factor preincubated for 30 mins followed by dopamine addition and measured after 5 mins by AlphaScreen assay. Summed up:
as §1

The target is the same in test [6]. The test is described as follows: Negative allosteric modulation of human D2LR expressed in Flp-In-CHO cells assessed as inhibition of dopamine-indued ERK1/2 phosphorylation by measuring effect on dopamine efficacy preincubated for 30 mins followed by dopamine addition and measured after 5 mins by AlphaScreen assay relative to control. Summed up: as §1
Test [7] has the same target. The test is described as follows: Negative allosteric modulation of human D2LR expressed in Flp-In-CHO cells assessed as inhibition of dopamine-indued ERK1/2 phosphorylation by measuring co-operativity factor preincubated for 30 mins followed by dopamine addition and measured after 5 mins by AlphaScreen assay relative to control. Put shortly: as §1

One may read the pKb as the Kb on a negative log10 scale, so that one unit is a factor of ten.

Sequence of D(2) dopamine receptor (Homo sapiens) (P14416 whole entry, canonical isoform): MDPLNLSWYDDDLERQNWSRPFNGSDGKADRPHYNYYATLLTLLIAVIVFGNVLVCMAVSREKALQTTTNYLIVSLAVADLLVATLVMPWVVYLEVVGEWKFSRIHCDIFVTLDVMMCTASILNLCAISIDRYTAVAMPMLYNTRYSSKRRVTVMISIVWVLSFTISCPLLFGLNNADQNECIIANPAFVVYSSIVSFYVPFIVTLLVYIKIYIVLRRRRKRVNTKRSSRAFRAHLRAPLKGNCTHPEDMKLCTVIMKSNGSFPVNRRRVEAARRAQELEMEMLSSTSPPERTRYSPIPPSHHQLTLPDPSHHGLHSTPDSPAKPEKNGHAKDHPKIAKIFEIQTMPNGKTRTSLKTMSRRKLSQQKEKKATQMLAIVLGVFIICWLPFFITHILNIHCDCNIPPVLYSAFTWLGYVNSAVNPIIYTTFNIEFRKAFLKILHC

Regarding `N#Cc1ccc2c(c1)CN(CC[C@H]1CC[C@H](NC(=O)c3c[nH]c4ncccc34)CC1)CC2`, in test [1], the fold change (FC) stood at 32. Also, in test [2], the Activity was determined as 0.032 and the log(activity) was -1.5. Moreover, in test [3], the Kb worked out at 34 nM and the negative-log Kb (pKb) was 7.47.
On the same counts, the results for `N#Cc1ccc2c(c1)CN(CC[C@H]1CC[C@H](NC(=O)c3cc4cccc(F)c4[nH]3)CC1)CC2` are 62, 0.016, -1.79, 4.5 nM and 8.35.
As to `N#Cc1ccc2c(c1)CN(CC[C@H]1CC[C@H](NC(=O)c3cc4c(F)cccc4[nH]3)CC1)CC2`, the fold change (FC) in test [1] was 32. Also, in test [2], the Activity is 0.032 and the log(activity) was -1.5. Further, in test [3], the Kb came out at 47 nM and the negative logarithm of the Kb (pKb) was 7.33.
Turning to `N#Cc1ccc2c(c1)CN(CC[C@H]1CC[C@H](NC(=O)c3c[nH]c4ccccc34)CC1)CC2`, in test [3], the Kb worked out at 63 nM and the pKb was determined as 7.2.
For the molecule `N#Cc1ccc2c(c1)CN(CC[C@H]1CC[C@H](NC(=O)c3c[nH]c4cccnc34)CC1)CC2`, in test [4], the Activity amounted to 0.16 and the log(activity) is -0.8. In test [5], the Activity worked out at 0.048 and the log(activity) is -1.32. Also, in test [3], the Kb was 0.148 nM and the pKb amounted to 9.83. In addition, the fold change (FC) in test [6] amounted to 6. The fold change (FC) in test [7] was 21.
For `COc1ccc2[nH]c(C(=O)N[C@H]3CC[C@H](CCN4CCc5ccc(C#N)cc5C4)CC3)cc2c1`, in test [3], the Kb worked out at 2 nM and the pKb worked out at 8.7.
In the case of `N#Cc1ccc2c(c1)CN(CC[C@H]1CC[C@H](NC(=O)c3cnc4ccccn34)CC1)CC2`, in test [1], the fold change (FC) was determined as 210. In test [2], the Activity was found to be 0.0048 and the log(activity) was -2.31. Also, in test [3], the Kb was 24 nM and the negative logarithm of the Kb (pKb) worked out at 7.62.
For `N#Cc1ccc2c(c1)CN(CC[C@H]1CC[C@H](NC(=O)c3cc4cccnc4[nH]3)CC1)CC2`, in test [1], the fold change (FC) is 26. Also, in test [2], the Activity was found to be 0.038 and the log(activity) is -1.42. For the same molecule, the negative-log Kb (pKb) in test [3] turned out to be 7.63.
For `N#Cc1ccc2c(c1)CN(CC[C@H]1CC[C@H](NC(=O)c3cc4sccc4[nH]3)CC1)CC2`, in test [3], the Kb was 87 nM and the pKb was determined as 7.06.
Take `N#Cc1ccc2c(c1)CN(CC[C@H]1CC[C@H](NC(=O)c3c[nH]c4cnccc34)CC1)CC2`: the fold change (FC) in test [1] came to 275. In test [2], the Activity turned out to be 0.0036 and the log(activity) was -2.44. Also, in test [3], the Kb came out at 10 nM and the pKb was 8.
On to `COc1ccc2cc(C(=O)N[C@H]3CC[C@H](CCN4CCc5ccc(C#N)cc5C4)CC3)[nH]c2c1`, for which, in test [3], the Kb was 25 nM and the pKb is 7.6.
Take `N#Cc1ccc2c(c1)CN(CC[C@H]1CC[C@H](NC(=O)c3cc4ccncc4[nH]3)CC1)CC2`: the fold change (FC) in test [1] was found to be 1800. In test [2], the Activity amounted to 0.00055 and the log(activity) was -3.26. In test [3], the Kb is 2.7 nM and the negative-log Kb (pKb) was 8.57.
Take `N#Cc1ccc2c(c1)CN(CC[C@H]1CC[C@H](NC(=O)c3cc4cc(F)ccc4[nH]3)CC1)CC2`: the fold change (FC) in test [1] came out at 63. In test [2], the Activity was found to be 0.016 and the log(activity) is -1.8. In test [3], the Kb was 6.8 nM and the pKb is 8.17.
Turning to `N#Cc1ccc2c(c1)CN(CC[C@H]1CC[C@H](NC(=O)c3cc4ccc(F)cc4[nH]3)CC1)CC2`, the fold change (FC) in test [1] worked out at 15. In test [2], the Activity was determined as 0.065 and the log(activity) is -1.19. In test [3], the Kb worked out at 219 nM and the negative-log Kb (pKb) was found to be 6.66.
The like results for `N#Cc1ccc2c(c1)CN(CC[C@H]1CC[C@H](NC(=O)c3cc4ccccn4n3)CC1)CC2` were, in that order, 33, 0.03, -1.52, 165 nM and 6.78.
Take `N#Cc1ccc2c(c1)CN(CC[C@H]1CC[C@H](NC(=O)c3cnn4ccccc34)CC1)CC2`: in test [3], the Kb came out at 40 nM and the pKb worked out at 7.39.
On the same counts, the results for `N#Cc1ccc2c(c1)CN(CC[C@H]1CC[C@H](NC(=O)c3c[nH]c4ccncc34)CC1)CC2` are 3.5 nM and 8.46.
As to `COc1cccc2[nH]c(C(=O)N[C@H]3CC[C@H](CCN4CCc5ccc(C#N)cc5C4)CC3)cc12`, in test [1], the fold change (FC) turned out to be 3. Also, in test [2], the Activity came to 0.3 and the log(activity) was -0.52. Moreover, in test [3], the Kb was 617 nM and the negative-log Kb (pKb) was found to be 6.21.
Consider `COc1cccc2cc(C(=O)N[C@H]3CC[C@H](CCN4CCc5ccc(C#N)cc5C4)CC3)[nH]c12`, for which, in test [3], the Kb worked out at 51 nM and the negative logarithm of the Kb (pKb) amounted to 7.29.

Values taken from ChEMBL document CHEMBL4308838, “Subtle Modifications to the Indole-2-carboxamide Motif of the Negative Allosteric Modulator N-(( trans)-4-(2-(7-Cyano-3,4-dihydroisoquinolin-2(1 H)-yl)ethyl)cyclohexyl)-1 H-indole-2-carboxamide (SB269652) Yield Dramatic Changes in Pharmacological Activity at the Dopamine D2 Receptor” (J Med Chem, 2018).
